Measured values taken from ChEMBL document CHEMBL4673287, “Synthesis and biological evaluation of novel antipsychotic trans-4-(2-(1,2,4,5-tetrahydro-3H-benzo[d]azepin-3-yl)ethyl)cyclohexan-1-amine derivatives targeting dopamine/serotonin receptor subtypes” (Bioorg Med Chem Lett, 2021).

Legend:
[1] = target: Adrenergic receptor alpha-1 (Rattus norvegicus) (UniProt P15823+P23944+P43140); assay: Displacement of [3H]-prazosin from adrenergic alpha1 in rat cerebral cortex at 10 uM relative to control; assay type: tissue-based
D(2) dopamine receptor [2] = target: T1, D(2) dopamine receptor (Homo sapiens, UniProt P14416); assay: Displacement of [3H]-spiperone from recombinant human D2L receptor expressed in CHO cells; assay type: cell-based
T1 sequence (P14416 whole entry): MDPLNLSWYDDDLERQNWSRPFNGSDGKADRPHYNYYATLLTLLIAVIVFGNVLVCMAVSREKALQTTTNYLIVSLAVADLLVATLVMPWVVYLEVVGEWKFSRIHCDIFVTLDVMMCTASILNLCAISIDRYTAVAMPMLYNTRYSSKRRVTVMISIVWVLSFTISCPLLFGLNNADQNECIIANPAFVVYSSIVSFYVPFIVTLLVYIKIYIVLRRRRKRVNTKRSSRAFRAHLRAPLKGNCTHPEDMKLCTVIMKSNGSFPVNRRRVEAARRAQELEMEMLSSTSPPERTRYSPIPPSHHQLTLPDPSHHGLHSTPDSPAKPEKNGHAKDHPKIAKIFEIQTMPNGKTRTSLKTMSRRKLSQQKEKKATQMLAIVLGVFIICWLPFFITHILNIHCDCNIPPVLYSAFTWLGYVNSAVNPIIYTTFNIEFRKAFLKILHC
Method in brief: (§1)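 Eight-concentration displacement curves, two independent experiments in duplicate, value is the mean Ki.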

D(3) dopamine receptor [3] = target: T2, D(3) dopamine receptor (Homo sapiens, UniProt P35462); assay: Displacement of [3H]methyl-spiperone from recombinant human D3 receptor expressed in CHO cells; assay type: cell-based
T2 sequence (P35462 whole entry): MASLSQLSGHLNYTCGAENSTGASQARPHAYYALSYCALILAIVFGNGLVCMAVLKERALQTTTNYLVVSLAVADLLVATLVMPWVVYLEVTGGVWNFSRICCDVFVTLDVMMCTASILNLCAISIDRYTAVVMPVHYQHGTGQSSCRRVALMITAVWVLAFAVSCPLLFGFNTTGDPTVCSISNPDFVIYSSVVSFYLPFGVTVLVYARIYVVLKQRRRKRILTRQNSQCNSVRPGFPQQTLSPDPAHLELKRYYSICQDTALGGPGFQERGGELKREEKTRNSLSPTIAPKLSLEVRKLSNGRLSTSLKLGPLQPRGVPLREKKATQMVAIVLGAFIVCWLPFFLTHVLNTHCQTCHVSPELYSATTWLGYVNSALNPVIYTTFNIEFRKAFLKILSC

[4] = target: T3, 5-hydroxytryptamine receptor 2A (Homo sapiens, UniProt P28223); assay: Displacement of [3H]ketanserin from recombinant human 5-HT2A receptor expressed in human HEK293 cells at 10 uM relative to control; assay type: cell-based
T3 sequence (P28223 whole entry): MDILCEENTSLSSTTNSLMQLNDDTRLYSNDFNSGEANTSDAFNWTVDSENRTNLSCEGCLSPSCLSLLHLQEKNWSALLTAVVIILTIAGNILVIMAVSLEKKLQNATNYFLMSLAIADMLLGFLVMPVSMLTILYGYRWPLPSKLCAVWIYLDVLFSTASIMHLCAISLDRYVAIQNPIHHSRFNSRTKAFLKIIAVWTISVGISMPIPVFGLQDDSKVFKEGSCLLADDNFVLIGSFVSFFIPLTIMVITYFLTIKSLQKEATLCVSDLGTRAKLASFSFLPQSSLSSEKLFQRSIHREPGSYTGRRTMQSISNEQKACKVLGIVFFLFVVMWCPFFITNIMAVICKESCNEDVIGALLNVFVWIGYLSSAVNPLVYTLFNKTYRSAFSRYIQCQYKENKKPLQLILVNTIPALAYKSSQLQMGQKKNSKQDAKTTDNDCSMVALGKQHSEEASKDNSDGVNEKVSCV

[5] = target: T4, 5-hydroxytryptamine receptor 1A (Homo sapiens, UniProt P08908); assay: Displacement of [3H]OH-DPAT from recombinant human 5-HT1A receptor expressed in human HEK293 cells; assay type: cell-based; method in brief: as §1
T4 sequence (P08908 whole entry): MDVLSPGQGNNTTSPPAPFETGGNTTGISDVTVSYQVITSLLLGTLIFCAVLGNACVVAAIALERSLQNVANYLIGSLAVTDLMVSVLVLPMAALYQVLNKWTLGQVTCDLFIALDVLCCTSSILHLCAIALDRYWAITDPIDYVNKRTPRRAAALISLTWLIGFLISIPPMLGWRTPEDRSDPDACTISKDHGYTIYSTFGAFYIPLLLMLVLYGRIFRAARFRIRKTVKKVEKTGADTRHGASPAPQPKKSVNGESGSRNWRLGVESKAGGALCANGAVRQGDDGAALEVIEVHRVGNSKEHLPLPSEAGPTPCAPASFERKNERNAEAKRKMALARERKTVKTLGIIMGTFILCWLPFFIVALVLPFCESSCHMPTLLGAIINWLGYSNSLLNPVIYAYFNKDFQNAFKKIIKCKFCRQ

[6] = target: Histamine H1 receptor (Homo sapiens) (UniProt P35367); assay: Displacement of [3H]-pyrilamine from human H1 histamine receptor expressed in human HEK293 cells at 10 uM relative to control; assay type: cell-based
Chain of Histamine H1 receptor (Homo sapiens) (P35367 whole entry): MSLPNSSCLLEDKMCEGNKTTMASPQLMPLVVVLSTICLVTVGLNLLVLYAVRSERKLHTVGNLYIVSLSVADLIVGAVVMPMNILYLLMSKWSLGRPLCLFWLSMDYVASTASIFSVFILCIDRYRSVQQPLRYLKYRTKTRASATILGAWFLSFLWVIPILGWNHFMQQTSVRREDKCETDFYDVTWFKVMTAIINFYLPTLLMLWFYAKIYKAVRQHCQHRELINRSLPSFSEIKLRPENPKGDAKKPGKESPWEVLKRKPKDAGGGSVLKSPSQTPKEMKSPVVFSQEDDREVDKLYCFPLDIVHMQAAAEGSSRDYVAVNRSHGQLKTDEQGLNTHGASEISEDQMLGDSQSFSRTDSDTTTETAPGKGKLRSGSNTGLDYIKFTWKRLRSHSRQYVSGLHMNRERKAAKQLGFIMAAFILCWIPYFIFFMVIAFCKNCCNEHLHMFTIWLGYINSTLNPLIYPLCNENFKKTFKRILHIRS

[7] = target: T5, 5-hydroxytryptamine receptor 1A (Homo sapiens) (UniProt P08908); assay: Displacement of [3H]OH-DPAT from recombinant human 5-HT1A receptor expressed in human HEK293 cells at 10 uM relative to control; assay type: cell-based
T5 sequence (whole entry): T4 sequence (P08908 whole entry)

[8] = Metabolic stability in rat liver microsomes assessed as half life; assay type: ADME, Microsome
[9] = Metabolic stability in rat liver microsomes assessed as intrinsic clearance; assay type: ADME, Microsome; conditions: read-out: CLH
D(3) dopamine receptor [10] = target: T2, D(3) dopamine receptor; assay: Displacement of [3H]methyl-spiperone from recombinant human D3 receptor expressed in CHO cells at 10 uM relative to control; assay type: cell-based
D(2) dopamine receptor [11] = target: T1, D(2) dopamine receptor; assay: Displacement of [3H]-spiperone from recombinant human D2L receptor expressed in CHO cells at 10 uM relative to control; assay type: cell-based
Rattus norvegicus = assay: Antipsychotic activity in orally dosed Sprague-Dawley rat assessed as inhibition of PCP-induced hyperactivity administered 20 mins before PCP stimulation and measured after 1 hr; assay type: functional, organism-based; conditions: dose 1-10 mg/kg, time 80.0 min
Method in brief: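 Male Sprague-Dawley rats dosed orally 20 min before PCP (5 mg/kg) injection. Locomotor activity recorded for 1 h after PCP, read as total travel distance. Mean ± standard error of the mean, n = 8-10 per group.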

[12] = target: T3, 5-hydroxytryptamine receptor 2A; assay: Displacement of [3H]ketanserin from recombinant human 5-HT2A receptor expressed in human HEK293 cells; assay type: cell-based; method in brief: as §1
[13] = Metabolic stability in human liver microsomes assessed as half life; assay type: ADME, Microsome
[14] = Metabolic stability in human liver microsomes assessed as intrinsic clearance; assay type: ADME, Microsome; conditions: read-out: CLH

| Structure (SMILES) | inhibition [1] [%] | Ki (D(2) dopamine receptor [2]) [nM] | Ki (D(3) dopamine receptor [3]) [nM] | inhibition [4] [%] | Ki [5] [nM] | inhibition [6] [%] | other results |
| --- | --- | --- | --- | --- | --- | --- | --- |
| C[C@H]1CN(CC[C@H]2CC[C@H](NC(=O)[C@@H]3CCCO3)CC2)CCc2ccc(Cl)cc21 | 36.4 | 20.6 | 19.1 | 69.6 | 98.3 | 32.2 |  |
| C[C@@H]1CN(CC[C@H]2CC[C@H](NC(=O)N(C)C)CC2)CCc2ccc(Cl)cc21 | 48.3 | 290 | 195 | 72 |  | 46.5 | inhibition [7]: 83.9% |
| CCN(CC)C(=O)N[C@H]1CC[C@H](CCN2CCc3ccc(Cl)cc3[C@@H](C)C2)CC1 | 29.1 | 91.1 | 15 | 73.6 |  | 69.2 | inhibition [7]: 75.2% |
| C[C@H]1CN(CC[C@H]2CC[C@H](NC(=O)c3ccco3)CC2)CCc2ccc(Cl)cc21 |  | 19.3 | 1.8 |  | 10.6 |  |  |
| CCCC(=O)N[C@H]1CC[C@H](CCN2CCc3ccc(Cl)cc3[C@@H](C)C2)CC1 | 18.7 | 84 | 8.1 | 52.7 |  | 27 | inhibition [7]: 81.3% |
| C[C@H]1CN(CC[C@H]2CC[C@H](N3C(=O)[C@H]4CCCC[C@H]4C3=O)CC2)CCc2ccc(Cl)cc21 | 63.2 | 14.1 | 9.3 | 76.9 | 6.6 | 86.1 |  |
| C[C@H]1CN(CC[C@H]2CC[C@H](NC(=O)C3CCCCC3)CC2)CCc2ccc(Cl)cc21 | 35.3 | 99.3 | 17.5 | 38.2 |  | 36.8 | inhibition [7]: 69.9% |
| C[C@H]1CN(CC[C@H]2CC[C@H](NC(=O)N3CCCC3)CC2)CCc2ccc(Cl)cc21 | 60.3 | 6.3 | 1.1 | 87.4 | 5.3 | 56.8 |  |
| C[C@H]1CN(CC[C@H]2CC[C@H](NC(=O)N(C)c3ccccc3)CC2)CCc2ccc(Cl)cc21 | 38.6 | 189 | 17.2 | 58.8 |  | 75 | inhibition ([7]; filed as antagonist): 82.3% |
| COc1ccc2[nH]c([S+]([O-])Cc3ncc(C)c(OC)c3C)nc2c1 (centres undefined) [OMEPRAZOLE] |  |  |  |  |  |  | half-life [8]: 38.5 min; microsomal CLint [9]: 193 µL/min/mg |
| C[C@H]1CN(CC[C@H]2CC[C@H](N3C(=O)c4ccccc4C3=O)CC2)CCc2ccc(Cl)cc21 | 37.2 | 5.8 |  | 36.3 |  | 40.8 | inhibition (D(3) dopamine receptor [10]): 82%; inhibition [7]: 82.6% |
| CC1CN(CC[C@H]2CC[C@H](NC(=O)N(C)C)CC2)CCc2ccc(Cl)cc21 (mixture of isomers) | 38 |  |  | 19.6 |  | 25.8 | inhibition (D(3) dopamine receptor [10]): 68%; inhibition [7]: 26.9%; inhibition (D(2) dopamine receptor [11]): 54.5% |
| CN1CCN(C2=Nc3cc(Cl)ccc3Nc3ccccc32)CC1 |  |  |  |  |  |  | Activity (Rattus norvegicus): Dose-dependent effect |
| C[C@H]1CN(CC[C@H]2CC[C@H](NC(=O)N3CCOCC3)CC2)CCc2ccc(Cl)cc21 | 48 | 2.9 | 1.8 | 50.6 |  | 33.3 | inhibition [7]: 86.1% |
| C[C@H]1CN(CC[C@H]2CC[C@H](NC(=O)C3CC3)CC2)CCc2ccc(Cl)cc21 | 57.6 | 9.8 | 8.2 | 56.6 | 191 | 33.2 |  |
| C[C@H]1CN(CC[C@H]2CC[C@H](N3C(=O)CCC3=O)CC2)CCc2ccc(Cl)cc21 | 62.1 |  | 191 | 47.4 | 93.4 | 62.4 | inhibition (D(2) dopamine receptor [11]): 79.8% |
| C[C@H]1CN(CC[C@H]2CC[C@H](NC(=O)Nc3ccccc3)CC2)CCc2ccc(Cl)cc21 | 53.8 | 2.8 | 1.5 | 67 |  |  | inhibition ([6]; filed as antagonist): 88.2% |
| C[C@H]1CN(CC[C@H]2CC[C@H](NC(=O)[C@@H]3CCCN3)CC2)CCc2ccc(Cl)cc21 | 75.8 | 25.3 | 9.5 | 89 | 74.7 | 60.1 |  |
| C[C@H]1CN(CC[C@H]2CC[C@H](N3C(=O)[C@@H]4[C@@H]5CC[C@@H](C5)[C@@H]4C3=O)CC2)CCc2ccc(Cl)cc21 | 79.2 | 31.6 | 3.3 | 80.8 | 24.9 |  |  |
| C[C@H]1CN(CC[C@H]2CC[C@H](N3C(=O)[C@@H]4[C@H](C3=O)[C@@H]3C=C[C@H]4C3)CC2)CCc2ccc(Cl)cc21 | 74.4 | 43.7 | 6.9 | 82.8 | 22.8 |  |  |
| C[C@H]1CN(CC[C@H]2CC[C@H](N3C(=O)CC4(CCCC4)CC3=O)CC2)CCc2ccc(Cl)cc21 | 60.9 | 12.1 | 1.2 |  | 4.3 |  | Ki [12]: 16.2 nM |
| C[C@H]1CN(CC[C@H]2CC[C@H](NC(=O)N(C)C)CC2)CCc2ccc(Cl)cc21 | 44.1 | 5.9 | 0.5 |  | 14.5 | 59.6 | half-life [8]: 23.2 min; microsomal CLint [9]: 59.7 µL/min/mg; half-life [13]: 32.7 min; Ki [12]: 25.6 nM; microsomal CLint [14]: 42.4 µL/min/mg; Activity (Rattus norvegicus): Dose-dependent effect |
| CCN(C)C(=O)N[C@H]1CC[C@H](CCN2CCc3ccc(Cl)cc3[C@@H](C)C2)CC1 | 43.5 | 23.9 | 7.2 | 85.9 | 36 | 49.7 |  |
| COc1ccc2c(c1)[C@]13CCCC[C@@H]1[C@H](C2)N(C)CC3 [DEXTROMETHORPHAN] |  |  |  |  |  |  | half-life [13]: 23.2 min; microsomal CLint [14]: 59.7 µL/min/mg |
